This is an account of results in ChEMBL document CHEMBL4190227, “Syntheses, toxicities and anti-inflammation of H2S-donors based on non-steroidal anti-inflammatory drugs” (Eur J Med Chem, 2017).

A short description of data set [1]: Drug degradation in phosphate buffer assessed as H2S release by measuring test compound half life at 40 uM measured every 5 mins in presence of L-cysteine by UV-Vis spectrometry. The class given is physicochemical. The essentials:
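Sulfide release at 37.5 °C: donor (40 mM THF stock) added to pH 7.4 phosphate buffer with 1.0 mM L-cysteine; aliquots taken every 5 min into zinc acetate/N,N-dimethyl-1,4-phenylenediamine/FeCl3 in HCl, A670 read 15 min later; H2S quantified against Na2S standard curve (5–150 μM); release curve plotted vs time; four independent experiments.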

The nature of data set [2]: Toxicity in AB zebrafish embryo assessed as percentage of embryos alive at 20 uM measured at 120 hrs post fertilization by dissecting light microscopic analysis relative to DMF. The class given is organism-based, Danio rerio. The conditions noted are these: read-out: Activity. The essentials: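 Wild-type AB zebrafish embryos, collected within 1 h of lights-on and washed in E3 medium, were exposed one embryo per well in 200 μL test solution, with plates sealed against evaporation. There were 100 embryos per group, split into three replicate groups. Mortality was recorded at 24–168 hpf. DMF vehicle (1:1000) served as control. Results are mean ± SD of three replicates.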

Data set [3] is filed under the species Danio rerio. The data set can be described thus: Toxicity in AB zebrafish embryo assessed as reduction in embryonic spontaneous movement frequencies per minute up to 1 uM measured at 24 hrs post fertilization by stereoscopic dissecting light microscopic analysis. The settings on record: in vivo. The class given is organism-based. The essentials: (§1)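 AB embryos exposed from 4 to 24 hpf to compound (0.5–20 μM) or DMF vehicle (1:1000); ten embryos per group chosen randomly; spontaneous movement recorded under stereoscopic dissecting microscope, frequency per min counted at 24 hpf; three independent experiments, mean ± SD.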

The species named for data set [4] is Danio rerio. The data set can be described thus: Toxicity in AB zebrafish embryo assessed as embryonic spontaneous movement frequencies per minute at 5 uM measured at 24 hrs post fertilization by stereoscopic dissecting light microscopic analysis (reference value: 15.9 /min). The class given is organism-based. The settings on record: in vivo. The essentials:
as §1

In data set [5] the test system is RAW264.7. The data set can be described thus: Antiinflammatory activity in mouse RAW264.7 cells assessed as LPS-induced TNFalpha levels at 100 uM incubated for 24 hrs post LPS induction by ELISA relative to control. The class given is functional. The essentials: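 LPS (1 μg/mL) for 4 h, then compound at 10, 50, 100 μM for 24 h; cells lysed in RIPA, spun 12,000×g 10 min, protein normalised by BCA to 0.1 mg/mL; target (TNF-α, HO-1, IL-10 or COX-2) quantified by sandwich ELISA kit with mouse-specific polyclonal antibodies; four independent experiments.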

For data set [6], the system named is RAW264.7. The data set can be described thus: Antiinflammatory activity in mouse RAW264.7 cells assessed as increase in IL10 levels at 100 uM measured after 24 hrs in absence of LPS by ELISA relative to control. The class given is functional. In a few lines:
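Macrophages exposed 24 h to 10, 50, 100 μM without LPS; lysates (RIPA, 12,000×g spin) normalised by BCA to 0.1 mg/mL protein; IL-10 measured by mouse-specific sandwich ELISA kit; four independent experiments, mean ± SD.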
On the technique in general: An ELISA detects its analyte on a solid surface through an enzyme-linked reagent.

Data set [7] in a line: Drug degradation in phosphate buffer assessed as H2S release by measuring test compound half life at 40 uM measured every 5 mins in presence of TECP by UV-Vis spectrometry. The class given is physicochemical. In a few lines: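 Sulfide release at 37.5 °C: donor (40 mM THF stock) added to pH 7.4 phosphate buffer with 1.0 mM TECP; aliquots taken every 5 min into methylene blue cocktail (zinc acetate, N,N-dimethyl-1,4-phenylenediamine, FeCl3 in HCl), A670 read 15 min later; H2S from Na2S calibration curve; concentration vs time curve; four independent experiments.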

Data set [8] is filed under the species Danio rerio. The data set can be described thus: Toxicity in AB zebrafish embryo assessed as embryonic spontaneous movement frequencies per minute at 1 to 20 uM measured at 24 hrs post fertilization by stereoscopic dissecting light microscopic analysis (reference value: 15 /min). The class given is organism-based. The conditions noted are these: in vivo. The essentials: as §1

The subject of data set [9] is Danio rerio. The data set can be described thus: Toxicity in AB zebrafish embryo assessed as pericardial edema at 0.5 uM measured at 96 hrs post fertilization by stereoscopic dissecting light microscopic analysis. The class given is organism-based. The settings on record: in vivo. In a few lines: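 AB embryos exposed from 4 hpf through 96 hpf to compound or DMF vehicle (1:1000); malformations scored at 96 hpf under stereoscopic dissecting microscope; 100 embryos per group in three replicates; three independent experiments, mean ± SD.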

For the compound `CC(=O)Nc1ccc(OC(=O)CCCCC2CCSS2)cc1` (centres undefined), the half-life (as a rule, how long it takes for the measured level to halve) at 40 µM in data set [1] turned out to be 14.1 min. Further, in data set [2], the survival at 120 h, 20 µM came to 41%. Besides, the Activity entry in the data set filed under Danio rerio [3] is “Non-Toxic”; in the data set listed under Danio rerio [4] it was 14.1 min⁻¹; in the data set on RAW264.7 [5] it was 50%. Further, the “fold change (FC)” value in the data set with RAW264.7 [6] was determined as 3.
For the compound `CC(C)Cc1ccc(C(C)C(=O)Oc2ccc(C(N)=S)cc2)cc1` (centres undefined), in [7], the half-life at 40 µM came out at 20.1 min. The values for the Activity in the data set listed under Danio rerio [8] and in the data set with Danio rerio [9] were 11 min⁻¹ and “Toxic”, respectively.
